We go through 13 molecules from ChEMBL document CHEMBL1125054, “1-(aminoalkyl)-2-phenylindoles as novel pure estrogen antagonists” (J Med Chem, 1990).

As usually defined, the inhibition is the relative decrease from the control value, in per cent.

The target of assay [1] is T1, Estrogen receptor (Mus musculus) (UniProt O08537+P19785). In words: Percent inhibition of uterotrophic effect in mice at 25 ug dose. It counts as functional. The method in brief:
(§1)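 Mice were immature female NMRI (20 days old) given sc injections in olive oil on three consecutive days, each containing 0.4 μg estrone plus test compound. Uteri were weighed dry 24 h after the last injection. Antagonism (%) = 100 − [(W_S,T − W_V)/(W_S − W_V) × 100], with relative uterine weights from estrone+compound, estrone alone and vehicle controls. Significance was tested by Mann-Whitney U test.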

For assay [2], the target named is T1, Estrogen receptor (Mus musculus). In words: Uterotrophic effect in mice at 5 ug. The format is functional, tissue-based. To be noted: Uterus. The procedure, abridged: (§2)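 Immature NMRI female mice, 20 days old, groups of 6-10, received test compound in olive oil (100 μL/animal) sc on three consecutive days; vehicle controls were included. At 24 h after the last dose, uteri were fixed in Bouin solution and dried at 100 °C for 24 h. Read-out was uterine dry weight (mg)/body weight (g) × 100, mean of six animals ± SD.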

Assay [3] shares this target. In words: Uterotrophic effect in mice at 125 ug. To be noted: Uterus. The format is functional, tissue-based. The method in brief:
as §2

Assay [4] shares this target. In words: Percent inhibition of uterotrophic effect in mice at 125 ug dose. It counts as functional. The procedure, abridged: as §1
Assay [5] shares this target. In words: Percent inhibition of uterotrophic effect in mice at 5 ug dose. The format is functional. The procedure, abridged:
as §1

Assay [6] has the same target. In words: Uterotrophic effect in mice at 25 ug. It counts as functional, tissue-based. To be noted: Uterus. The procedure, abridged: as §2
Assay [7] has the same target. In words: Anti-uterotrophic effect in mice at 125 ug. The format is functional. The procedure, abridged: (§3)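 Immature female NMRI mice (20 days old), groups of 6-10, injected sc in olive oil (100 μL/animal) on three consecutive days with test compound plus 0.4 μg estrone per animal and day. Killed 24 h after last injection; uteri fixed in Bouin solution, dried at 100 °C for 24 h. Relative uterine weight = uterine dry weight (mg)/body weight (g) × 100; mean of six animals ± SD.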

Assay [8] has the same target. In words: Anti-uterotrophic effect in mice at 25 ug. The format is functional. The procedure, abridged:
as §3

The target is the same in assay [9]. In words: Anti-uterotrophic effect in mice at 5 ug. The format is functional. The method in brief:
as §3

Assay [10] concerns the target Estrogen receptor (Bos taurus) (UniProt Q9XSB5+P49884). In words: Relative binding affinity to calf uterine estrogen receptor. The format is protein assay. The method in brief: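 Calf uterine cytosol (105000g supernatant, 3 mg/mL protein in the assay) in Tris/EDTA/NaN3 buffer pH 7.5, with 5 nM 17β-[3H]estradiol and competitor at 10^-9–10^-5 M. Incubated 18 h at 4 °C; bound and free ligand separated with dextran-coated charcoal. Nonspecific binding defined with 5 μM estradiol. RBA = ratio of molar concentrations of estradiol and compound giving 50% displacement × 100.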

For assay [11], the target named is T1, Estrogen receptor (Mus musculus). In words: Uterotrophic effect in mice at 1 ug. It counts as functional, tissue-based. The following applies: Uterus. The procedure, abridged: as §2
For assay [12] the target is unchanged. In words: Anti-uterotrophic effect in mice at 1 ug. It counts as functional. The procedure, abridged: as §3
For assay [13] the target is unchanged. In words: Percent inhibition of uterotrophic effect in mice at 1 ug dose. It counts as functional. The method in brief: as §1

T1 sequence (O08537 whole entry, looked up): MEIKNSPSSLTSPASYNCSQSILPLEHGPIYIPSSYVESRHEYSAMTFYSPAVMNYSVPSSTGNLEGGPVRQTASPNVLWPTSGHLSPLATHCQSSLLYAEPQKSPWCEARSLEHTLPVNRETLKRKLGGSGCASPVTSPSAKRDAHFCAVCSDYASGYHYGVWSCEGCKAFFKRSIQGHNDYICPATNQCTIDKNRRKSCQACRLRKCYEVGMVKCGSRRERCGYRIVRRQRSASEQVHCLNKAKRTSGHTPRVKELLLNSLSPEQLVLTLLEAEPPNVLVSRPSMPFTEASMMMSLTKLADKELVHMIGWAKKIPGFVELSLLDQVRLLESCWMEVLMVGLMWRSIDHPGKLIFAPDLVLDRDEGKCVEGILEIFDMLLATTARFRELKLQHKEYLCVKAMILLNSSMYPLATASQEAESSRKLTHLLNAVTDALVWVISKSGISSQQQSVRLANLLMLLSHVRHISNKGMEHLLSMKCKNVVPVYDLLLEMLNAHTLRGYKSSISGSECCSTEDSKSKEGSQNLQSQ
T1 sequence (P19785 whole entry, looked up): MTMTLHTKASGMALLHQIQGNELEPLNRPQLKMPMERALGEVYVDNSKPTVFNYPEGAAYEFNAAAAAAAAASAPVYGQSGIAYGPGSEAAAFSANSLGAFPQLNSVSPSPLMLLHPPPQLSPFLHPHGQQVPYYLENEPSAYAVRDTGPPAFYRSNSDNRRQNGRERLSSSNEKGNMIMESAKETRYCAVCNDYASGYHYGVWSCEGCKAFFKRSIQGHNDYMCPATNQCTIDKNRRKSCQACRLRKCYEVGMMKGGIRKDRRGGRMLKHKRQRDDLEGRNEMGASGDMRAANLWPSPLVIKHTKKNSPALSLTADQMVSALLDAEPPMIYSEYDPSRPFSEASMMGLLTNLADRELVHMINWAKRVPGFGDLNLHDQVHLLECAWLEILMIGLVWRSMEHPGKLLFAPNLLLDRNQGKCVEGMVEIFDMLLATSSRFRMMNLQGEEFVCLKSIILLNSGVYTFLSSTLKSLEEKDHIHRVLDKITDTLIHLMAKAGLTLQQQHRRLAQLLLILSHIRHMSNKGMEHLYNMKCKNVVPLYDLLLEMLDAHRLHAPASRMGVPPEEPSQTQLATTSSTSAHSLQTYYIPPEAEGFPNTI

For the molecule `CC1=C(c2ccc(O)cc2)C(CCCCCCNCc2ccccc2)c2ccc(O)cc21` (stereo unspecified), the inhibition in [1] was 43%; in assay [4], 51%; in assay [5], 25%. For the same molecule, the Relative uterine weight in [2] came to 17.8; in assay [3], 34; in assay [6], 23.6; in assay [7], 40.8; in [8] it was 44.6; in assay [9] it was 53.2. The relative binding affinity (RBA) in assay [10] turned out to be 15.

Take `Oc1ccc(C2=Cc3cc(O)ccc3C2CCCCCCN2CCCC2)cc1` (stereo unspecified): the relative binding affinity (RBA) in [10] came to 2.3.

As for `Oc1ccc(C2=Cc3cc(O)ccc3C2CCCCCCN2CCCCC2)cc1` (stereo unspecified), the relative binding affinity (RBA) in assay [10] was determined as 1.3.

`CNCCCCCCC1C(c2ccc(O)cc2)=C(C)c2cc(O)ccc21` (stereo unspecified): the Relative uterine weight in assay [2] is 22.8; in assay [3] it was 34; in assay [7], 33.7; in assay [9] it was 38.1; in assay [11] it was 14.4. Besides, the inhibition is 59% in assay [4] and 49% in [5]. For the same molecule, the relative binding affinity (RBA) in assay [10] stood at 27.

As for `CC1=C(c2ccc(O)cc2)C(CCCCCCCN)c2ccc(O)cc21` (stereo unspecified), the relative binding affinity (RBA) in assay [10] is 11.

`CC1=C(c2ccc(O)cc2)C(CCCCCCN(C)C)c2ccc(O)cc21` (stereo unspecified): the relative binding affinity (RBA) in assay [10] worked out at 12.

On to `CC1=C(c2ccc(O)cc2)C(CCCCCCN)c2ccc(O)cc21` (stereo unspecified), for which the inhibition in assay [1] is 102%; in assay [4], 99%; in assay [5], 68%. For the same molecule, the Relative uterine weight in assay [2] stood at 11.9; in assay [3], 16.9; in assay [6], 12.4; in [7], 16.2; in [8], 15; in assay [9] it was 30.1. Further, the Relative uterine weight in [12] was found to be 65.9; in [11] it was 10.9. Besides, the relative binding affinity (RBA) in assay [10] stood at 25.

For `CC1=C(c2ccc(O)cc2)C(CCCCCCN2CCOCC2)c2ccc(O)cc21` (stereo unspecified), the inhibition turned out to be 18% in assay [1], 102% in [4] and 8% in assay [5]. The Relative uterine weight amounted to 19.5 in assay [2]; 17.4 in assay [3]; 21.8 in assay [6]; 18 in assay [7]; 47.7 in [8]; 51.2 in assay [9]. For the same molecule, the relative binding affinity (RBA) in [10] worked out at 10.

For `CC1=C(c2ccc(O)cc2)C(CCCCCCN2CCCCC2)c2ccc(O)cc21` (stereo unspecified), the Relative uterine weight in assay [2] came to 19.7; in assay [3] it was 24.7; in assay [6], 21.4; in assay [7], 22.3; in assay [9], 28.9. Besides, the results for the inhibition in assay [4] and in assay [5] were 98% and 71%, respectively. The relative binding affinity (RBA) in assay [10] came out at 23.

`CC1=C(c2ccc(O)cc2)C(CCCCCCCCN2CCCC2)c2ccc(O)cc21` (stereo unspecified) gave a relative binding affinity (RBA) in assay [10] of 7.6.

As to `CC1=C(c2ccc(O)cc2)C(CCCCCCN2CCCC2)c2ccc(O)cc21` (stereo unspecified), the inhibition in assay [1] was determined as 103%; in assay [4], 117%; in assay [5] it was 100%; in assay [13], 20%. Moreover, the Relative uterine weight in assay [2] was found to be 9; in [3] it was 14.1; in assay [6], 13.9; in assay [7], 8.9; in [8], 14.4; in assay [9], 15.4. Also, the Relative uterine weight in [12] was determined as 45.8; in assay [11], 12.5.

With `CC1=C(c2ccc(O)cc2)C(CCCCN2CCCC2)c2ccc(O)cc21` (stereo unspecified), the inhibition in assay [1] stood at 78%; in assay [4], 53%; in assay [13], 5%. Further, the Relative uterine weight in [2] came to 8; in [3], 6.4; in [6], 6.4; in [7], 25.5; in assay [8], 16.2; in [9], 47.6. For the same molecule, the Relative uterine weight in assay [12] was 43.7; in assay [11] it was 7.6. Besides, in [10], the relative binding affinity (RBA) came to 3.6.

With `CCN(CC)CCCCCCC1C(c2ccc(O)cc2)=C(C)c2cc(O)ccc21` (stereo unspecified), the Relative uterine weight in assay [2] was 16.1; in assay [3], 22.4; in assay [6], 18.2; in assay [7] it was 30.9; in [8], 52.5; in assay [9], 46. Moreover, the inhibition worked out at 61% in [4] and 23% in [5]. The relative binding affinity (RBA) in assay [10] turned out to be 14.
